{"source": "ChEMBL document CHEMBL3804769", "about": "“Antibacterial Diamines Targeting Bacterial Membranes” (J Med Chem, 2016)", "key": {"Staphylococcus aureus [1]": {"tested_on": "Staphylococcus aureus", "experiment": "Bactericidal activity against Staphylococcus aureus RN4220 ATCC 35556 assessed as reduction in bacterial burden at 4 times MIC99", "assay_type": "functional"}, "Staphylococcus aureus [2]": {"tested_on": "Staphylococcus aureus", "experiment": "Antibacterial activity against Staphylococcus aureus RN4220 ATCC 35556 in early exponential-phase assessed as lysis of cells at 2 times MIC99 after 30 to 60 mins by transmission electron microscopy", "assay_type": "functional, organism-based", "how_it_was_run": "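Cells grown in LB to early exponential phase (OD600 ~0.4). Exposed to 2× MIC99 for 15–60 min, washed twice in phosphate buffer, fixed in 2.5% glutaraldehyde, then imaged by transmission electron microscopy.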"}, "Staphylococcus aureus [3]": {"tested_on": "Staphylococcus aureus", "experiment": "Potentiation of kanamycin-induced antibacterial activity against Staphylococcus aureus RN4220 ATCC 35556 assessed as reduction in kanamycin MIC99 at 0.5 times MIC99 after 24 hrs by checkerboard assay relative to control", "assay_type": "functional", "how_it_was_run": "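Checkerboard assay: compound serially diluted along one axis of a 96-well plate and antibiotic along the other, in LB. Each well inoculated with 2 × 10⁴ CFU and incubated 24 h at 37 °C. ΣFIC = FIC A + FIC B, where each FIC is the combination MIC99 divided by the MIC99 of that drug alone.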"}, "Pseudomonas aeruginosa": {"tested_on": "Pseudomonas aeruginosa", "experiment": "Bactericidal activity against Pseudomonas aeruginosa PAO1 ATCC 47085 in exponential-phase assessed as reduction in bacterial burden at 4 times MIC99 upto 6 hrs by time-kill assay", "assay_type": "functional", "how_it_was_run": "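Overnight cultures washed and resuspended in PBS, then diluted 100-fold into LB (exponential-phase model) or into 1% PBS (stationary-phase model). Test agent added at 4× MIC99. Incubated at 37 °C with shaking at 200 rpm. CFU counted on LB agar at 0, 2, 4 and 6 h.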"}, "Staphylococcus aureus [4]": {"tested_on": "Staphylococcus aureus", "experiment": "Antibacterial activity against methicillin-resistant Staphylococcus aureus clinical isolate 10076B SPA type 2 after 24 hrs by microbroth dilution method", "assay_type": "functional", "how_it_was_run": "(§1)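 MRSA isolates from ICU surfaces, stored at −80 °C and grown in Mueller-Hinton broth. Overnight cultures diluted and added to serially diluted compound at ~10⁵ CFU/mL, broth microdilution. Plates incubated 24 h at 37 °C, growth read as absorbance at 620 nm. MIC99 taken as the lowest concentration giving complete growth inhibition.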"}, "[5]": {"experiment": "Selectivity index, ratio of CC50 for human A549 cells to MIC99 for Staphylococcus aureus RN4220 ATCC 35556", "assay_type": "toxicity, cell-based", "conditions": "read-out: Selectivity Index", "how_it_was_run": "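CC50: HEK293T/17 or A549 cells seeded at 10⁴ per well in DMEM with 10% FBS at 37 °C, 5% CO2. After 24 h, wells PBS-washed and serially diluted compound applied for 48 h, with viability read by MTS and CC50 taken by nonlinear regression. MIC99 by CLSI broth microdilution, overnight at 37 °C without shaking, from three independent tests. SI = CC50/MIC99.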"}, "Escherichia coli": {"tested_on": "Escherichia coli", "experiment": "Antibacterial activity against Escherichia coli ANS1 incubated overnight by microbroth dilution method", "assay_type": "functional", "how_it_was_run": "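Bacteria grown in LB medium. CLSI microbroth dilution in 96-well plates, overnight at 37 °C without shaking. MIC99 taken as the lowest concentration giving complete growth inhibition. Three independent determinations, reported as mean ± SD.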"}, "Staphylococcus aureus [6]": {"tested_on": "Staphylococcus aureus", "experiment": "Antibacterial activity against methicillin-resistant Staphylococcus aureus clinical isolate 30253CA SPA type 7 after 24 hrs by microbroth dilution method", "assay_type": "functional", "how_it_was_run": "as §1"}, "[7]": {"experiment": "Cytotoxicity against HEK293T/17 cells after 48 hrs by MTS conversion assay", "assay_type": "cell-based, HEK-293T", "conditions": "human", "how_it_was_run": "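HEK293T/17 and A549 cells maintained in DMEM with 10% FBS at 37 °C, 5% CO2. Seeded at 10⁴ cells per well; after 24 h, washed with PBS and exposed to serially diluted compound for 48 h. Viability read by MTS conversion. CC50 obtained by nonlinear regression.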"}, "Staphylococcus aureus [8]": {"tested_on": "Staphylococcus aureus", "experiment": "Antibacterial activity against Staphylococcus aureus RN4220 ATCC 35556 in exponential-phase assessed as cytoplasmic membrane depolarization at 1 to 4 times MIC99 by fluorescent probe DiSC3-5 based fluorophotometric analysis", "assay_type": "functional, organism-based", "how_it_was_run": "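Log-phase cells (OD600 ~0.7) washed and resuspended to OD600 0.05 in 5 mM HEPES pH 7.2 with 5 mM glucose and 100 mM KCl. Loaded with 0.4 μM DiSC3-5 in the dark until fluorescence fell stably by about 90%. Compound added at 4× or 1× MIC99 and fluorescence recorded continuously at 25 °C (ex 622/em 670 nm). 2,4-Dinitrophenol as positive control. Three independent experiments.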"}}, "note": "The source made the active and inactive calls. No cut-off for these calls is given here."}
{"smiles": "Cl.Cl.S=C(NCCCNCCCCCNCCCNC(=S)NCC(c1ccccc1)c1ccccc1)NCC(c1ccccc1)c1ccccc1", "values": [{"measurement": "Activity", "setting": "Staphylococcus aureus [1]", "result": ">2", "unit": "deltalog10CFU/ml"}, {"measurement": "Activity", "setting": "Staphylococcus aureus [2]", "result": "Active"}, {"measurement": "fold change (FC)", "setting": "Staphylococcus aureus [3]", "result": 8}, {"measurement": "Activity", "setting": "Pseudomonas aeruginosa", "result": 4, "unit": "deltalog10CFU/ml"}, {"measurement": "MIC99", "setting": "Staphylococcus aureus [4]", "result": 1, "unit": "µg/mL"}, {"measurement": "selectivity ratio", "setting": "[5]", "result": 32}, {"measurement": "MIC99", "setting": "Escherichia coli", "result": 2, "unit": "µg/mL"}, {"measurement": "MIC99", "setting": "Staphylococcus aureus [6]", "result": 1, "unit": "µg/mL"}, {"measurement": "CC50 at 48 h", "setting": "[7]", "result": 32, "unit": "µg/mL"}, {"measurement": "Activity", "setting": "Staphylococcus aureus [8]", "result": "Active"}]}
